Here are results for 48 sequences from the EternaBench riboswitch data.

The apparent Kd is the concentration giving half-maximal binding under the conditions of the assay.

The subject of the data set is MS2 coat protein. Briefly: apparent Kd, MS2 coat protein; higher = weaker binding; RNA-MaP array; FMN 200 µM where present. The procedure, abridged:
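Designs were transcribed by stalled E. coli RNA polymerase on Illumina sequencing-chip clusters. They were titrated with SNAP-549-labelled MS2 coat protein from 0.7 or 1.5 nM, doubling to 3 µM, without and then with constant ligand. Buffer: 100 mM Tris-HCl pH 7.5, 80 mM KCl, 4 mM MgCl2, BSA, DTT, yeast tRNA, Tween-20. Green signal was normalised to red-channel RNA signal and control-cluster median Fmax. Apparent Kd is the median of filtered per-cluster binding-curve fits.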

Where [1] appears, read: designed as: OFF switch for flavin mononucleotide, no ligand.
[2] abbreviates: ligand present: flavin mononucleotide, designed as: OFF switch for flavin mononucleotide.
[3] abbreviates: designed as: ON switch for flavin mononucleotide, no ligand.
[4] abbreviates: ligand present: flavin mononucleotide, designed as: ON switch for flavin mononucleotide.

With “UAUAUGUCAGGAUAUUAAUUAAGAUGGAAUUUAGUCUUAGUUGAGAAGGGACAUGAGGAUCACCCAUGUUCCUC”, the “apparent Kd” value under setting [1] amounted to 19.7 nM and the “apparent Kd” value under setting [2] came out at 159 nM.

In the case of “UUACUAUUACAGAAGGUUAAAUAAUAUAUAAAUGAAGGAUAUGUGACAUGAGGAUCACCCAUGUUUCACCCACAUGAGGAUCAU”, the “apparent Kd” value runs as follows: under setting [1], 8.62 nM; under setting [2], 7.41 nM.

In the case of “GGAGCGGAAGGAUAUGCUGCGGGAUUGAAUGGAAAGAAAAUACAUGAGGAUCACCCAUGUAGAAGGUCCGUGAA”, the “apparent Kd” value amounted to 18.2 nM under setting [1] and 54.2 nM under setting [2].

Turning to “AGAUUACGAGGAUAUCGAUUUUAGUACAUGAGGAUCACCCAUGUUAUCCAGGUCUCGUUUCGAGAAGGCGUGAUUC”, the “apparent Kd” value under setting [1] was 303 nM and the “apparent Kd” value under setting [2] stood at 132 nM.

“CUGUGAUGGAUCCAGAAUUACAACAUGAGGAUCACCCAUGUGCAGGAUAUCGGGUUGAUAGGCGCCGAGAAGGGUAUAAUCACG”: the “apparent Kd” value amounted to 110 nM under setting [1] and 105 nM under setting [2].

Take “GUACCUUAUGAGAAGGCGAUCAUGAAACAUGAUCGAGGAUAUCAUGUAAACAUGAGGAUCACCCAUGUAUGGGUAUUAUGGUAC”: the “apparent Kd” value under setting [3] worked out at 191 nM and the “apparent Kd” value under setting [4] was determined as 25.6 nM.

In the case of “GAGUGACAUGAGGAUCACCCAUGUGAGGAUAUCGGACGGACCAAAUUAACAACACCCGCGAGAAGGCACAUCGG”, the “apparent Kd” value runs as follows: under setting [1], 163 nM; under setting [2], 123 nM.

On to “AGUUACAAACUCAACAUGAGGAUCACCCAUGUACUCUCUUGUAAGGAUAUACAUUCGUAUUGAAAGUAGAAGGUACUAAUUAUG”, for which the “apparent Kd” value stood at 69.4 nM under setting [3] and 69.8 nM under setting [4].

As to “CCAUGGCAUGUAGGAUAUCUCUGACAAAGUCAGAGAGAAGGACAUGAGGAUCACCCAUGUAAACCGAAAGGAACAUAGCCAUGG”, the “apparent Kd” value reads like this: under setting [1], 6.31 nM; under setting [2], 6.26 nM.

For “CCUCGACAUGAGGAUCACCCAUGUCAGGAUAUUGUGUCUCGGGUUUUUUACCGAAAGGCGAGAAGGGAUGUGUG”, the “apparent Kd” value under setting [1] is 16.1 nM and the “apparent Kd” value under setting [2] came to 21 nM.

Turning to “ACUAGAUGAGGAUAUGCACAUUUUAGUGUUCCUCUAGAUUAACAUGAGGAUCACCCAUGUAGAAGGCGUCAUUA”, the “apparent Kd” value turned out to be 68 nM under setting [1] and 76.6 nM under setting [2].

As for “CUGUUGGGCUCAGGAUAUCGGGUUUAACAUGAGGAUCACCCAUGUCGUCUGCGAAAGCAGAAUCACGAGAAGGGAGACCAGCGA”, the “apparent Kd” value worked out at 13.3 nM under setting [3] and 7.53 nM under setting [4].

For the sequence “GGAUGAGAAACUCAUCCAAUUCGAACAUGAGGAUCACCCAUGUAGGAUAUGCUACUCAAAGAGUAGCAGAAGGACAUGUGCCUU”, the “apparent Kd” value is, setting by setting: under setting [1], 25 nM; under setting [2], 189 nM.

Regarding “AGCUGUGGCCGAGGAUAUCUAAACCUCGAAAACGAAAUAUAAUCGAACAUGAGGAUCACCCAUGUAGAGAAGGCGGUCUCAGCA”, the “apparent Kd” value under setting [1] is 69.6 nM and the “apparent Kd” value under setting [2] was determined as 211 nM.

In the case of “GUGGAGUACGUAGGAUAUGUAGGAUAUUCCUACAUGAGGAUCACCCAUGUUGACAUGGAGGAAGGACAGAAGGACGUGCUCCAG”, the “apparent Kd” value stood at 265 nM under setting [3] and 256 nM under setting [4].

For “UUUAGUUCAGGAUAUGUAGAUUUUAACAUGAGGAUCACCCAUGUAAAUCCUGAUCCUGCUACAGAAGGGAACAUUU”, the “apparent Kd” value runs as follows: under setting [1], 17 nM; under setting [2], 20.7 nM.

On to “ACAGUAUAUGUAGGAUAUCAUUGGCCAGGUAGGUGAGAAGGGCAUAGUACAUGAGGAUCACCCAUGUGUUGGUCCUCGCAGAAA”, for which the “apparent Kd” value was determined as 392 nM under setting [1] and 233 nM under setting [2].

As to “AUAAAACAUGAGGAUCACCCAUGUCAACAAAGUCGAGGAUAUGGGCAAAUAAAAUAAGAACCAGAAGGCGAAUAAC”, the “apparent Kd” value under setting [3] is 371 nM and the “apparent Kd” value under setting [4] was found to be 34.7 nM.

As to “AGUGCCAUGUAGAAGGGAGAUCUGAUUCAGAUCUCAGGAUAUACAUGAGGAUCACCCAUGUAAAUGCACUGCACGAGAGUGCAA”, the “apparent Kd” value by setting is: under setting [1], 12.5 nM; under setting [2], 30.9 nM.

“GUCAGCUCGUGAGGAUAUACAUGUGCUGGAAACAGCACUAAUUAAAUCACAUGAGGAUCACCCAUGUAGAAGGCACGAGCUGAU”: the “apparent Kd” value by setting is: under setting [1], 16.4 nM; under setting [2], 23.6 nM.

Take “AAUGAGACCGCAGGAUAUCCACAUGAGGAUCACCCAUGUUCUCAGACCGGAAGCACGAUCUGCGAGGAGAAGGGCGACCUCAUA”: the “apparent Kd” value under setting [3] came out at 716 nM and the “apparent Kd” value under setting [4] was 53.1 nM.

On to “GCCAUCAUAUGAGGAUAUGACACCGAAACGGUGUCAGAAGGCAUGUCGAUAGACAUGAGGAUCACCCAUGUAUAGAUGAUGGCA”, for which the “apparent Kd” value under setting [3] came to 963 nM and the “apparent Kd” value under setting [4] was 67.8 nM.

As to “UGGUGACGUGUAGGAUAUGGAGGUGGGUUUUGGCCAGAAGGACAUGAGGAUCACCCAUGUGGUAGAGGGUUGGCGGUGGCCCGU”, the “apparent Kd” value worked out at 17.7 nM under setting [1] and 15.2 nM under setting [2].

For the sequence “CACCGUUACAGAGGAUAUCGUACAUGAGGAUCACCCAUGUAAUAAAUGAGAAUUUCGGAUGUAUGCGAGAAGGCUGGAAUCGGC”, the “apparent Kd” value under setting [1] worked out at 28.5 nM and the “apparent Kd” value under setting [2] turned out to be 36.1 nM.

Take “GGAGCACAUCAAUACAUGAGGAUCACCCAUGUCGAAUGAUAUGAGGAUAUGCAUCGGAAAACGAUGUAGAAGGCAUAGUGCUCC”: the “apparent Kd” value is 15.6 nM under setting [3] and 6.27 nM under setting [4].

“UGCCAAGCAGGAUAUGCACGUAAUAACAUGAGGAUCACCCAUGUGACCGAUUUAUAUUCUGCAGAAGGGCUUGGAU”: the “apparent Kd” value under setting [1] was found to be 54.9 nM and the “apparent Kd” value under setting [2] amounted to 152 nM.

For the sequence “GUGCCUUGGGAGAAGGCCCAAUGCAAAGCAUCGGGAGGAUAUUCAUAUAAUAAAUAAACAUGAGGAUCACCCAUGUGGCACAAA”, the “apparent Kd” value reads like this: under setting [3], 447 nM; under setting [4], 33 nM.

As to “CAAGGGCAUGAGAAGGCAUAAUAUAUAAUACCACAUGUUUACAUGAGGAUCACCCAUGUUACCUAUGAGGAUAUCAUGCCUACA”, the “apparent Kd” value reads like this: under setting [1], 14.4 nM; under setting [2], 12.9 nM.

In the case of “UGCAAAAUUGCAACAUGAGGAUCACCCAUGUCUGGGUUGGCCAAGGAUAUGCUUCUAAUCCUAGUGCAGAAGGUGGAAACUCAU”, the “apparent Kd” value under setting [3] was 201 nM and the “apparent Kd” value under setting [4] was determined as 530 nM.

Regarding “ACAAUGUUAGGAUAUCUGAGAAUUAGUCUCGACUAGUCGAAGGAGAAGGAACAUGAGGAUCACCCAUGUAGAUC”, the “apparent Kd” value reads like this: under setting [1], 43.4 nM; under setting [2], 275 nM.

Regarding “GGAUCUUGGGUCAGGAUAUGCUGAUAGUUAUGUCAGCAGAAGGGACAUGAGGAUCACCCAUGUGCUCGGUUUUG”, the “apparent Kd” value was determined as 11.1 nM under setting [1] and 19.7 nM under setting [2].

Turning to “CUUCGACAUGAGGAUCACCCAUGUCAGGAUAUUGUGUAUCGGGUUUUUUACGGAUAGGCAAGAAGGGAUGUGUG”, the “apparent Kd” value is, setting by setting: under setting [1], 35.6 nM; under setting [2], 34.2 nM.

As for “AAUAACAGAGGAUAUACUGUUUUAUGUGUUUGUUAUUUUGAACAUGAGGAUCACCCAUGUAGAAGGCUGAAUAA”, the “apparent Kd” value came to 24.6 nM under setting [1] and 22.1 nM under setting [2].

In the case of “CCGGAAACGGGUAGCUGACAUGAGGAUCACCCAUGUGAAACACAGGAUAUGGAUCCUAAUUGGAUCCAGAAGGGUGUCAGCUAC”, the “apparent Kd” value reads like this: under setting [3], 247 nM; under setting [4], 37.2 nM.

In the case of “AUAAUGUGAGGAUAUCAGUCGACUAGCUGCGGCUAGUCGACUGAGAAGGCACAUGAGGAUCACCCAUGUAGAUC”, the “apparent Kd” value by setting is: under setting [1], 978 nM; under setting [2], 47.7 nM.

With “AGUCGGAGCAGAGGAUAUACAUGAGGAUCACCCAUGUAAAUGAAUGAAGCCAGGAAACUGGCAAUGUAGAAGGCUGCUCCGACA”, the “apparent Kd” value under setting [1] was found to be 18 nM and the “apparent Kd” value under setting [2] is 52.8 nM.

Turning to “GGUUGUCAUAGUCAUCCUUUCCGUACAUGAGGAUCACCCAUGUAGGAUAUGCUACUCACGGUGUGGCAGAAGGGCGUGUGUCUU”, the “apparent Kd” value under setting [1] is 17.9 nM and the “apparent Kd” value under setting [2] came to 19.9 nM.

As for “ACAGGACCAGUCAGGAUAUGCAGGCGAAUCUGCUUGUAGAAGGGACAUGAGGAUCACCCAUGUGCCGUGGGAUU”, the “apparent Kd” value runs as follows: under setting [1], 19.6 nM; under setting [2], 31.4 nM.

On to “CGUGACUCAGGAUAUCUAUAGUGUCACAUGAGGAUCACCCAUGUCCAGCGAAAGCUGGAGGGAGAAGGGAGUCACG”, for which the “apparent Kd” value reads like this: under setting [1], 96.7 nM; under setting [2], 39.9 nM.

On to “GGAAACUACGAGAAGGACAUGUGGUCCUUCAGUUACAUGAGGAUCACCCAUGUAGGAUAUCGUAGUUUCAGGAUCGUGAGAUCA”, for which the “apparent Kd” value under setting [1] worked out at 33.2 nM and the “apparent Kd” value under setting [2] was found to be 10.7 nM.

Turning to “AUCAGCUUGACAGGAUAUACAUGACUGCGAAAGCAGUCUAUCUUAAUAACAUGAGGAUCACCCAUGUAGAAGGGUCGAGCUGAU”, the “apparent Kd” value is, setting by setting: under setting [1], 17.8 nM; under setting [2], 27 nM.

As to “UUAUACGUUGAGGAUAUGCGAAUUAGUAUAGUUGCAGAAGGCGAUACAUGAGGAUCACCCAUGUUCAUGGGCAU”, the “apparent Kd” value was 127 nM under setting [1] and 243 nM under setting [2].

As for “GUCACGAAUGUAGGAUAUCGAGUGGAAUACACUCGAGAAGGACAUGAGGAUCACCCAUGUACUAUGAAAGAUAAUAAACGUGAC”, the “apparent Kd” value under setting [1] was determined as 14.9 nM and the “apparent Kd” value under setting [2] amounted to 19.5 nM.

“GGAGACCUCACAGGAUAUGCUGGACUUUGUCCAGCAGAAGGGUGACUAAACAUGAGGAUCACCCAUGUGGUCUCCAAAUUUAAU”: the “apparent Kd” value by setting is: under setting [3], 740 nM; under setting [4], 68.2 nM.

On to “AUUUCGUCAGGAUAUCCUAGUAAUUGUUUCAUAUUUACAAAGGAGAAGGGACAUGAGGAUCACCCAUGUUGGUC”, for which the “apparent Kd” value was determined as 64.6 nM under setting [1] and 116 nM under setting [2].

“AAUAAUUAGUAAGGAUAUACUAGUGGUUAGCUUGUAGAAGGUACAGUCUUAUGUAUAACAAAUUAACAUGAGGAUCACCCAUGU”: the “apparent Kd” value under setting [3] was 10.6 nM and the “apparent Kd” value under setting [4] came to 8.19 nM.

As for “CCACCCUGAGGAUAUCCACCCUCAUACAUGAGGAUCACCCAUGUUCAUGCCUGAGUUCCCGGAGAAGGCAGAUUCC”, the “apparent Kd” value by setting is: under setting [1], 109 nM; under setting [2], 87.2 nM.

As to “AUGCUUUGUGUAGGAUAUGCAUACGGUACGUAUGCAGAAGGACAUGAGGAUCACCCAUGUAUAUUAUUAUUACAUAUCAUACAU”, the “apparent Kd” value runs as follows: under setting [1], 35.3 nM; under setting [2], 229 nM.
